# M1 agonist – activates the M1 muscarinic receptor | CHO-M1 cells, Fluo-4 calcium fluorescence, agonist mode; stronger effect = higher value | B-score at 10 µM | 64,000 tested, 3% active | AID 626;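 active means fluorescence rise, raw or as B-score row- and column-corrected plate score, outside the 99.7% band of its plate's samples, either direction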
# M1 antagonist – M1 muscarinic receptor (rat) antagonism | CHO-M1 cells, Fluo-4 calcium, ACh EC80 antagonist mode; stronger effect = lower value | 64,000 tested, 3.4% active | P08482 | B-score at 10 µM;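 active means calcium fluorescence response, raw or row-and-column corrected B-score, differing from the plate sample mean either way at a set confidence level, mostly lower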
# S1P1 ag-PAM – activates or potentiates agonism at human S1P1 receptor; P21453; S1P1 CRE-bla cells, forskolin, beta-lactamase FRET, potentiator mode; S1P1 agonist co-added at EC20, 2 nM; 100% = saturating reference agonist, 0% = basal; activation, % at 9.5 µM; 56,000 tested, 0.57% active; AID 449;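 active means activation above a cutoff set at the mean activation of all tested compounds plus 3 SD, cut at about 54% in these data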;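 further: forskolin at 4 µM as EC80 and the EC20 agonist is SEW2871; 100% = SEW2871 at its EC100 plus forskolin at EC80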
# S1P3 agonist – activates the human S1P3 receptor; activation, % at 4.5 µM; 60,000 tested, 0.1% active; S1P3 NFAT-BLA reporter cells, agonism, FRET ratio; relative to 1 µM S1P, basal subtracted; Q99500;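 active means activation above the screen-wide mean plus 3 SD, cut at about 4.5% in these data, passing the limit was not always enough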
#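 Benchmarks: high control 1 µM S1P / System: stable CHO line with human S1P3, Gα16, NFAT-BLA reporter / Dosing: single compound concentration, 4.5 µM final / Timing: 4 h compound at 37 °C, 2 h substrate at RT / Measured by: FRET β-lactamase substrate fluorescence, excitation 405 nm, 460/535 nm emission ratio, background-subtracted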
# D1 allo mod – D1 dopamine receptor (human) allosteric modulation | HEK293 D1, CRE-luciferase, dopamine EC30 potentiation; actives deviate in either direction | AID 641 | P21728 | B-score at 10 µM | 58,000 tested, 5.9% active;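 active means luminescence count or its row- and column-corrected plate score outside the 99.7% band of the plate's sample wells, on either side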
# Target sequence (P21728 whole entry, looked up): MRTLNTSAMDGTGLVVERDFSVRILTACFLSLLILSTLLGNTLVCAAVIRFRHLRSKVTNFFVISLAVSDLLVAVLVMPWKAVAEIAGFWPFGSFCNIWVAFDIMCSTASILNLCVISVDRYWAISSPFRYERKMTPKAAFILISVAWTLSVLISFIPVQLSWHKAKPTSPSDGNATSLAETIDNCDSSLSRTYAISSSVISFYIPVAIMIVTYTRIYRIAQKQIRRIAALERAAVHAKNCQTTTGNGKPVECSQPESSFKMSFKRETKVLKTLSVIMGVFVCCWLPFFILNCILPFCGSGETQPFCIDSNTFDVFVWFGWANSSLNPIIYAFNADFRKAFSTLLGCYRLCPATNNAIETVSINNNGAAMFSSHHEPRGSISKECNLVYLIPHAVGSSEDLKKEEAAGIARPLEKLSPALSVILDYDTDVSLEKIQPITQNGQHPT
# M1 antag conf – M1 muscarinic receptor (rat) antagonism, confirmed; shares compounds with M1 antagonist; 1,700 tested, 43% active; CHO-M1 cells, Fluo-4 calcium, ACh EC80 antagonism; stronger effect = lower value; calcium response (max-min fluorescence) at 10 µM;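 active means calcium response below the same-plate mean of wells given acetylcholine alone at its 80%-effect dose, minus 3 SD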;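 further: raw fluorescence intensity difference in arbitrary instrument units and not normalized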
# mGluR4 antag – selectivity test for M1 antagonists: human mGluR4 receptor; shares compounds with M1 antagonist; CHO-mGluR4 calcium flux, Fluo-4 fluorescence, glutamate EC80; stronger effect = lower value; fluorescence response (max-min) at 10 µM; 1,700 tested, 0.9% active;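 active means fluorescence response below the plate's average for near-maximal glutamate wells, less 3 SD of those wells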;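 further: raw unnormalized fluorescence span taken in the window right after glutamate addition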
# D1 mod confirm – D1 receptor (human) allosteric modulation, confirmed. shares compounds with D1 allo mod. HEK293 D1 CRE-luciferase, dopamine EC30 potentiation; stronger effect = higher value. luminescence at 10 µM. 2,200 tested, 88% active. AID 642;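 active means luminescence in either of two replicates above the same-plate mean plus 3 SD of the low-dose dopamine control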
# D1 no dopamine – D1 (human) signaling in absence of dopamine; shares compounds with D1 allo mod; HEK293 D1 CRE-luciferase, luminescence, no dopamine; stronger effect = higher value; luminescence at 10 µM; 1,900 tested, 0.8% active; in the data active means luminescence above about 3900
# Isoprot counter – counter-screen for D1 modulators: isoproterenol response in HEK293 cells | HEK293 D1 CRE-luciferase, isoproterenol EC30 counter-screen; stronger effect = higher value | luminescence at 10 µM | shares compounds with D1 allo mod | 2,200 tested, 63% active | AID 647;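 active means luminescence in either replicate above plate mean of wells with a partly effective reference agonist dose plus 3 SD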;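 further: isoproterenol raises cAMP through native beta-adrenoceptor Gs so signal bypasses D1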
# * = called active by the depositor; nt = no result shown. Only some compounds are listed: those with a hit (about 11% of all), similar ones and a draw of the others.
SMILES,M1 agonist,M1 antagonist,S1P1 ag-PAM,S1P3 agonist,D1 allo mod,D1 mod confirm,D1 no dopamine,Isoprot counter,others
CC(C)N1C(=O)C2ON(c3ccccc3)C(c3cccs3)C2C1=O (centres undefined),-0.055,-3.8*,-34,3,-0.023,nt,nt,nt,M1 antag conf=542;mGluR4 antag=243
COc1ccc(-c2noc(CCCC(=O)NCCc3ccccc3)n2)cc1OC,-0.69,-1.3,-13,-1,0.59,nt,nt,nt,
COc1ccc(S(=O)(=O)N2CCN(c3nc4ccccc4nc3-n3nc(C)cc3C)CC2)cc1,0.22,-1,nt,0,-1.1,nt,nt,nt,
O=C(O)c1ccc2noc(-c3ccccc3)c2c1,-0.89,0.29,12,0,3*,6504,1520,2716,
Cc1c(C(=O)N2CCN(c3ccc(C(F)(F)F)cn3)CC2)oc2ccccc12,-0.67,-0.04,16,0,-0.2,nt,nt,nt,
Cc1cc2ncn(/N=C/c3cc(Br)ccc3O)c2cc1C,0.04,0.69,-11,-1,-0.01,nt,nt,nt,
COc1cccc(C2=NOC(C(=O)Nc3cccc(C(C)=O)c3)C2)c1OC (centres undefined),1.6,-1,-8,1,3.6*,4760,1744,2552,
CCN=C1SC(C(N)=O)CC(=O)N1CC (centres undefined),-0.13,-15*,-2,-1,6.3*,10588*,1464,2864,M1 antag conf=651;mGluR4 antag=207
Cc1cccc(-c2c3c(=O)n(C)c(=O)n(C)c3cn2C(C)(C)C)c1,-0.07,-2.3,-5,1,1.6,nt,nt,nt,
COc1ccc(-n2nc3c(c2NC(=O)c2cc4ccccc4oc2=O)CS(=O)(=O)C3)cc1,-0.51,1.3,nt,nt,1.6,nt,nt,nt,
Cc1cc(OCCCCCNCCO)cc(C)c1Cl,-1.7,-3.8*,5,0,nt,nt,nt,nt,M1 antag conf=534;mGluR4 antag=234
COC(=O)c1ccccc1NC(=O)CSc1nnc(-c2cccc(NC(C)=O)c2)n1C,1.4,0.31,3,-1,nt,nt,nt,nt,
CCCCN(CCCC)CCn1cnc2c([nH]c3ccc(OC)cc32)c1=O,0.51,0.12,-11,-1,-0.15,nt,nt,nt,
CCCN1CCN(CCCNC(=O)Cn2nc(-c3ccc(Cl)cc3)ccc2=O)CC1,0.3,-0.62,9,0,-0.29,nt,nt,nt,
C=CCNc1nc(N2CCCC2)nc2ccccc12,-0.83,-3.4*,-15,-1,-4.5*,nt,nt,nt,M1 antag conf=581;mGluR4 antag=265
CCOC(=O)CCn1cc(F)c(=O)n(Cc2ccccc2)c1=O,-0.73,0.86,0,-1,0.08,nt,nt,nt,
COc1cc2c(cc1OC)CN(Cc1ccc(OC)c(C)c1OC)CC2,-1.8,-3.4*,21,-2,-0.33,nt,nt,nt,M1 antag conf=406*;mGluR4 antag=274
CCCc1nc2sc3c(SCC(=O)NCc4ccco4)ncnc3c2c2c1CCC2,-0.54,-0.39,nt,nt,5.3*,8768*,1628,4012,
CCOC(=O)c1oc2ccc(Br)cc2c1NC(=O)CN1CCN(C)CC1,-0.52,-2.9*,-9,0,5.7*,5896*,1096,2232,M1 antag conf=450*;mGluR4 antag=296
COc1cc(-c2nnc3sc(C4CCCCC4)nn23)cc(OC)c1OC,4.7,-0.89,-16,1,7.4*,15992*,1688,8420*,
Cc1ccc2c(CC(=O)OC(C)C(=O)NCc3ccc4c(c3)OCO4)coc2c1 (centres undefined),0.64,-0.19,-16,0,1.8,nt,nt,nt,
Brc1ccccc1-c1nnc2sc(-c3ccc4c(c3)OCCO4)nn12,0.94,-0.78,nt,0,3.8*,7796*,1760,3484*,
O=c1c2ccccc2n(Cc2ccc(F)cc2)c(=O)n1C1CCCC1,-0.00025,-14*,-3,-1,4.9*,9856*,1664,3276*,M1 antag conf=576;mGluR4 antag=252
COC(=O)c1cc(OC)c(OC)cc1NC(=O)c1c(-c2ccccc2Cl)noc1C,-0.58,0.43,-29,-2,1.1,nt,nt,nt,
O=C(c1c(Cl)nc2sccn12)N1CCN(c2cccc(Cl)c2)CC1,0.36,0.36,nt,nt,nt,nt,nt,nt,
SMILES,M1 agonist,M1 antagonist,S1P1 ag-PAM,S1P3 agonist,D1 allo mod,D1 mod confirm,D1 no dopamine,Isoprot counter,others
c1cncc(-c2nnc3sc(C4CCCCC4)nn23)c1,0.73,0.82,-24,-1,nt,nt,nt,nt,
COc1ccc(C(=O)Nc2nnc(Cc3cccs3)s2)cc1OC,-1.1,-17*,-16,-2,3*,9388*,1740,4460,M1 antag conf=621;mGluR4 antag=244
CC(=O)c1ccc(NC(=O)CCn2c(=O)oc3ccccc32)cc1,0.12,0.97,-16,-1,-0.8,nt,nt,nt,
CN1C(=O)c2cccc(NC(=O)CCc3ccccc3)c2C1=O,-0.062,1.5,-7,-1,-0.0086,nt,nt,nt,
CCN(CCNC(=O)CC1Oc2ccccc2NC1=O)c1ccccc1 (centres undefined),0.68,-1.4,-2,0,3*,4876,1496,2292,
CCCSc1nc(C)c(-c2csc(C(C#N)=C3CCCC3)n2)cc1C#N,-0.72,-0.87,-12,0,-0.79,nt,nt,nt,
CC(C)C(=O)Nc1cccc(C(=O)Nc2nccs2)c1,0.86,-0.35,11,-2,-0.19,nt,nt,nt,
CC(C)(C)c1cc(CN2CCN(CCO)CC2)cc(C(C)(C)C)c1O,-0.64,0.17,33,-1,-1.3,nt,nt,nt,
COC(=O)C1CCN(S(=O)(=O)c2c(C)n(C)c(=O)n(C)c2=O)CC1,1.5,0.98,1,0,1.4*,7080,1560,2500,
CC(C)N=C(NC#N)SCc1ccc(F)cc1,-0.23,0.002,-5,1,-0.6,nt,nt,nt,
Cc1cc(-c2nnc3sc(C4CCCCC4)nn23)n[nH]1,-0.075,-0.13*,-1,0,7.8*,14928*,nt,3496*,M1 antag conf=518;mGluR4 antag=214
CC(=O)Nc1ccc(C2NC(=O)c3ccccc3O2)cc1 (centres undefined),-0.64,-0.83,-19,-2,3.1*,4184,1712,2296,
O=C(CSc1nc2ccccc2c(=O)n1Cc1ccco1)NCc1ccccc1,0.018,0.64,24,0,nt,nt,nt,nt,
COc1ccc(S(=O)(=O)N2CCN(C3CCN(Cc4ccccc4)CC3)CC2)cc1,0.81,-11*,-2,-2,0.0017,nt,nt,nt,M1 antag conf=189*;mGluR4 antag=211
COc1ccc(-c2nc3ncccn3c2Nc2ccc3c(c2)OCCO3)cc1,-1.4,1.1,nt,nt,0.48,nt,nt,nt,

# Compound activity as filed in PubChem BioAssay.
